Measured values from ChEMBL document CHEMBL1129335, “Synthesis and structure-activity relationships of 2-substituted D-tryptophan-containing peptidic endothelin receptor antagonists: importance of the C-2 substituent of the D-tryptophan residue for endothelin A and B receptor subtype selectivity” (J Med Chem, 1996).

Experiments:
[1] = target: T1, Endothelin receptor type B (Sus scrofa, UniProt P35463); experiment: Binding affinity towards endothelin B receptor in porcine cerebellum membranes; format: cell membranes, Membrane
T1 sequence (P35463 whole entry): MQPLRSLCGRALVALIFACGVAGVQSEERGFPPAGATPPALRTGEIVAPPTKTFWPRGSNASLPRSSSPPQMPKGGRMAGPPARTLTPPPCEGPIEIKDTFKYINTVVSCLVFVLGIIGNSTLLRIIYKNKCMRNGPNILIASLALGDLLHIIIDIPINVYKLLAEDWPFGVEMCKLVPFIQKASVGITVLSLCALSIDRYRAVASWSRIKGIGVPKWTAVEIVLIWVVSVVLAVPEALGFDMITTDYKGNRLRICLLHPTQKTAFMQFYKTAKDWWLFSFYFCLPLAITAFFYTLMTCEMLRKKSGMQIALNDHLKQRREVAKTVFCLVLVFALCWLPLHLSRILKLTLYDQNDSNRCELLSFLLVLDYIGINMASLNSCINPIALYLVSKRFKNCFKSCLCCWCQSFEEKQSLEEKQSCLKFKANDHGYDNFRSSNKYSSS
Procedure, shortened: (§1)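 Competitive binding in porcine membranes: aortic smooth muscle for ETA and cerebellum for ETB, run by a previously reported method. Variation was generally within 10%.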

Endothelin-1 receptor = target: T2, Endothelin-1 receptor (Sus scrofa, UniProt Q29010); experiment: Binding affinity towards endothelin A receptor in porcine aortic smooth muscle membranes.; procedure, shortened: as §1
T2 sequence (Q29010 whole entry): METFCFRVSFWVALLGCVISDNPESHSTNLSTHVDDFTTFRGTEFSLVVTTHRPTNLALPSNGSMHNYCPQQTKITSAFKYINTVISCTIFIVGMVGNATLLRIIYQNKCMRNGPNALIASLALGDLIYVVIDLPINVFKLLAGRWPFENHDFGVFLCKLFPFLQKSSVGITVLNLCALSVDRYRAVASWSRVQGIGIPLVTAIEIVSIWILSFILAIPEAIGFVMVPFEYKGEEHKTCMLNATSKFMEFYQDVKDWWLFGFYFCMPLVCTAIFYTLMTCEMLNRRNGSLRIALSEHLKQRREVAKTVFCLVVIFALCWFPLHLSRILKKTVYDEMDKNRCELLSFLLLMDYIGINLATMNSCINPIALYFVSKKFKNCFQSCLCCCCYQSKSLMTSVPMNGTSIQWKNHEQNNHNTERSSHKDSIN

| SMILES | IC50 [1] | IC50 (Endothelin-1 receptor) |
| --- | --- | --- |
| CCCCC(NC(=O)[C@@H](Cc1c(Br)[nH]c2ccccc12)NC(=O)C(CC(C)C)NC(=O)N1CCCCC1C)C(=O)O (some centres undefined) | 34 nM | 8.1 nM |
| CCCCC(NC(=O)[C@@H](Cc1c(C#N)[nH]c2ccccc12)NC(=O)C(NC(=O)N1[C@H](C)CCC[C@@H]1C)C(C)C(C)C)C(=O)O (some centres undefined) | 7.1 nM | 810 nM |
| CC(C)CC(NC(=O)N1[C@H](C)CCC[C@@H]1C)C(=O)N[C@H](Cc1c(Br)[nH]c2ccccc12)C(=O)NC(Cc1c[nH]c2ccccc12)C(=O)O (some centres undefined) | 1100 nM | 6.7 nM |
| CCCCCC[C@@H](NC(=O)[C@@H](Cc1c(Br)[nH]c2ccccc12)NC(=O)C(CC(C)C)NC(=O)N1[C@H](C)CCC[C@@H]1C)C(=O)O (some centres undefined) | 1900 nM | 110 nM |
| CCCCC(NC(=O)[C@@H](Cc1c(Br)[nH]c2ccccc12)NC(=O)C(CC(C)C)NC(=O)N1CCCCCCC1)C(=O)O (some centres undefined) | 26 nM | 27 nM |
| CCCCC(NC(=O)[C@@H](Cc1c(Cl)[nH]c2ccccc12)NC(=O)C(CC(C)C)NC(=O)N1[C@H](C)CCC[C@@H]1C)C(=O)O (some centres undefined) | 5.6 nM | 15 nM |
| Cc1[nH]c2ccccc2c1C[C@@H](NC(=O)C(NC(=O)N1[C@H](C)CCC[C@@H]1C)C1CC1)C(=O)NC(Cc1c[nH]cn1)C(=O)O (some centres undefined) | 170 nM | 4.8 nM |
| CCCCC(NC(=O)[C@@H](Cc1c(Cl)[nH]c2ccccc12)NC(=O)C(CCCC)NC(=O)N1[C@H](C)CCC[C@@H]1C)C(=O)O (some centres undefined) | 6.1 nM | 9 nM |
| CCCCC(NC(=O)[C@@H](Cc1c(Br)[nH]c2ccccc12)NC(=O)C(CC(C)C)NC(=O)N1CCCC1)C(=O)O (some centres undefined) | 2700 nM | 160 nM |
| CCCCC(NC(=O)[C@@H](Cc1c(Br)[nH]c2ccccc12)NC(=O)C(CC(C)C)NC(=O)N1CCCCC1)C(=O)O (some centres undefined) | 110 nM | 26 nM |
| CCCCC(NC(=O)[C@@H](Cc1c(Br)[nH]c2ccccc12)NC(=O)C(CC(C)C)NC(=O)N1CCCCCC1)C(=O)O (some centres undefined) | 28 nM | 9.1 nM |
| Cc1[nH]c2ccccc2c1C[C@H]1NC(=O)[C@H](C2CC2)NC(=O)[C@@H](C(C)C)NC(=O)[C@@H]2CCCN2C(=O)[C@@H](CC(=O)O)NC1=O | 270 nM | 8.1 nM |
| CCCC(NC(=O)[C@@H](Cc1c(C#N)[nH]c2ccccc12)NC(=O)C(NC(=O)N1[C@H](C)CCC[C@@H]1C)C(C)C)C(=O)O (some centres undefined) | 5.6 nM | 3000 nM |
| CC(C)CC(NC(=O)[C@@H](Cc1c(Br)[nH]c2ccccc12)NC(=O)C(CC(C)C)NC(=O)N1[C@H](C)CCC[C@@H]1C)C(=O)O (some centres undefined) | 14 nM | 21 nM |
| Cc1[nH]c2ccccc2c1C[C@@H](NC(=O)C(CC(C)C)NC(=O)N1[C@H](C)CCC[C@@H]1C)C(=O)NC(Cc1c[nH]cn1)C(=O)O (some centres undefined) | 99 nM | 2.8 nM |

The next compounds have a lower IC50 [1] than those just listed; values first:

| IC50 [1] | IC50 (Endothelin-1 receptor) | SMILES |
| --- | --- | --- |
| 4.6 nM | 51 nM | CCCCC(NC(=O)[C@@H](Cc1c(Cl)[nH]c2ccccc12)NC(=O)C(NC(=O)N1[C@H](C)CCC[C@@H]1C)C(C)CC)C(=O)O (some centres undefined) |
| 1.3 nM | 9.3 nM | CCCCC(NC(=O)[C@@H](Cc1c(Cl)[nH]c2ccccc12)NC(=O)C(NC(=O)N1[C@H](C)CCC[C@@H]1C)C1CC1)C(=O)O (some centres undefined) |
| 5 nM | 180 nM | CCCCC(NC(=O)[C@@H](Cc1c(CC)[nH]c2ccccc12)NC(=O)C(CC(C)C)NC(=O)N1[C@H](C)CCC[C@@H]1C)C(=O)O (some centres undefined) |
| 2.7 nM | 46 nM | CCCCC(NC(=O)[C@@H](Cc1c(Cl)[nH]c2ccccc12)NC(=O)C(NC(=O)N1[C@H](C)CCC[C@@H]1C)C1CCCC1)C(=O)O (some centres undefined) |
| 4.6 nM | 33 nM | CCCCC(NC(=O)[C@@H](Cc1c(Cl)[nH]c2ccccc12)NC(=O)C(NC(=O)N1[C@H](C)CCC[C@@H]1C)C(C)C)C(=O)O (some centres undefined) |
| 4.5 nM | 2.2 nM | CSCCC(NC(=O)[C@@H](Cc1c(Br)[nH]c2ccccc12)NC(=O)C(CC(C)C)NC(=O)N1[C@H](C)CCC[C@@H]1C)C(=O)O (some centres undefined) |
| 2.1 nM | 9.2 nM | CCCC(NC(=O)[C@@H](Cc1c(Br)[nH]c2ccccc12)NC(=O)C(CC(C)C)NC(=O)N1[C@H](C)CCC[C@@H]1C)C(=O)O (some centres undefined) |
